We go through 1 compound from ChEMBL document CHEMBL5335768, “Expanding the knowledge around antitubercular 5-(2-aminothiazol-4-yl)isoxazole-3-carboxamides: Hit-to-lead optimization and release of a novel antitubercular chemotype via scaffold derivatization” (Eur J Med Chem, 2023).

Values after ≈ are worked out from the molar mass of the structure shown. Active and inactive are the calls of the source. The rule behind the calls is not given here.

What is called MIC90 is the lowest concentration that inhibits either 90% of growth or 90% of the strains tested, depending on the study. Usually IC50 stands for the midpoint of a concentration-inhibition curve.

The test system of series [1] is Mycobacterium tuberculosis. In words: Antitubercular activity against Mycobacterium tuberculosis H37Rv assessed as inhibition of bacterial growth incubated for 7 days by REMA method. The series is classed as functional. Conditions: Mycobacterium tuberculosis, H37Rv, 168 h; time 7 day; read-out: MIC90.
The nature of series [2]: Drug metabolism in human liver microsomes assessed as 5-(2-((4-(hydroxymethyl)phenyl)amino)thiazol-4-yl)-N-phenylisoxazole-3-carboxamide formation at 100 uM measured after 180 mins by HR-MS analysis. The series is classed as ADME, Microsome. The conditions noted are these: 3 h. Put shortly: (§1)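 Metabolite ID: test compound at 100 μM initial concentration in pooled HLM incubates. Aliquots were taken at start and after 180 min, quenched with ACN, centrifuged and analysed by full-scan LC-HR-MS (Orbitrap, ESI+ and ESI−, resolution 15000). Data-dependent CID MS/MS was acquired at 30–35 V.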

A short description of series [3]: Drug metabolism in human liver microsomes assessed as 5-(2-((3-hydroxy-4-methylphenyl)amino)thiazol-4-yl)-N-phenylisoxazole-3-carboxamide formation at 100 uM measured after 180 mins by HR-MS analysis. Type of series: ADME, Microsome. Conditions: 3 h. Put shortly:
as §1
(Microsomes from liver hold many membrane-bound enzymes, among them those of drug oxidation.)

Series [4] in a line: Drug metabolism in human liver microsomes assessed as retention time of 5-(2-((4-(hydroxymethyl)phenyl)amino)thiazol-4-yl)-N-phenylisoxazole-3-carboxamide at 250 nM by HPLC-MS/MS analysis. The series is classed as ADME, Microsome. Conditions: 0.25 µM. Put shortly: (§2)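 Spiking: 10 μL HLM incubate was diluted with 90 μL ACN alone or with 250 nM of each synthetic hydroxylated standard in ACN. After centrifugation, HPLC-MS/MS retention times were compared for co-elution with the metabolites.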

Series [5] is described as follows: Drug metabolism in human liver microsomes assessed as retention time of 5-(2-((3-hydroxy-4-methylphenyl)amino)thiazol-4-yl)-N-phenylisoxazole-3-carboxamide at 250 nM by HPLC-MS/MS analysis. The series is classed as ADME, Microsome. The conditions noted are these: 0.25 µM. Put shortly:
as §2

Series [6] can be described thus: Drug metabolism in human liver microsomes assessed as retention time of metabolite with molecular mass [M+30] at 250 nM by HPLC-MS/MS analysis. Type of series: ADME, Microsome. The conditions noted are these: 0.25 µM.
For series [7], the system named is Mycobacterium marinum. In words: Antitubercular activity against Mycobacterium marinum ATCC BAA-535 assessed as inhibition of bacterial growth measured after 3 weeks by broth microdilution method. Conditions: ATCC BAA-535, 504 h. Type of series: functional. On the technique in general: Broth dilution looks for growth in wells or tubes with falling amounts of substance.

Series [8] can be described thus: Cytotoxicity against human THP-1 cells assessed as reduction in cell viability measured after 72 hrs by MTT assay. The series is classed as toxicity, cell-based. The method in brief:
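THP-1 monocytes were differentiated to macrophages with PMA 100 ng/mL for 72 h. They were then exposed to compounds at 1, 10, 50 and 100 μM for 72 h, each tested twice. MTT at 1 mg/mL in RPMI with 5% FBS was added for 2 h at 37 °C; formazan was dissolved in DMSO and read at 570 nm. Viability is given as % of control; IC50 from non-linear regression.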
A general note: Tetrazolium dyes change colour on reduction, which living cells bring about.

Series [9] is described as follows: Half life in human liver microsomes at 1 uM preincubated with NADP+ for 5 mins prior to compound addition by HPLC-MRM-MS analysis. The series is classed as ADME, Microsome. Put shortly: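 Pooled HLM at 1 mg/mL protein in 100 mM PBS pH 7.4 with an NADPH-regenerating mix: G6P 10 mM, NADP+ 2 mM, MgCl2 5 mM, G6PDH 1.5 U/mL (stock concentrations). Pre-incubated 5 min at 37 °C, then compound added to 1 μM final (1% DMSO).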

Series [10] deals with Mycobacterium marinum. Nature of the series: Antitubercular activity against mCherry-labeled Mycobacterium marinum infected in Zebra fish larvae assessed as reduction in granuloma formation at 6 to 8 ng, iv. Type of series: functional, organism-based. The conditions noted are these: dose 6-8 ng.
Series [11] is described as follows: Toxicity in Zebrafish infected with Mycobacterium marinum assessed as enlarged heart at 6 to 8 ng. iv. The arrangement: species or system Danio rerio. Conditions: in vivo, dose 6-8 ng.
Series [12] is described as follows: Toxicity in Zebrafish infected with Mycobacterium marinum assessed as enlarged yolk sac area at 6 to 8 ng. iv. The arrangement: species or system Danio rerio. The conditions noted are these: in vivo, dose 6-8 ng.

`Cc1ccc(Nc2nc(-c3cc(C(=O)Nc4ccccc4)no3)cs2)cc1`: the MIC90 was 1 µg/mL (≈ 2.66 µM) in [1] and 0.5 µg/mL (≈ 1.33 µM) in the series with Mycobacterium marinum [7]. For the same compound, the Drug metabolism result in series [2] and in [3] was “Metabolite_Detected” throughout. Besides, the Retention_time in [4] is 22.95 min; in [5], 25.44 min; in series [6], 23.65 min. Besides, the IC50 at 72 h in series [8] came to 88 µg/mL (≈ 234 µM). Besides, the t1/2 in series [9] is 35 min. Also, the result with Mycobacterium marinum [10] was Active. In addition, the Activity entry in [11] and in series [12] was “Toxic” in each case.
